Experimental data taken from ChEMBL document CHEMBL1122890, “Resolved monophenolic 2-aminotetralins and 1,2,3,4,4a,5,6,10b-octahydrobenzo[f]quinolines: structural and stereochemical considerations for centrally acting pre- and postsynaptic dopamine-receptor agonists” (1985).
The source made the active and inactive calls. The rule behind the calls is not given here.

Assays:
Rattus norvegicus [1] = assay: Evaluated for dopa accumulation (biochemical activity) in rat limbic system; Inactive at 50 umol/kg; type: functional, organism-based
Method in brief: (§1)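 Male Sprague-Dawley rats, 200-300 g. Compound dissolved in saline (sometimes with a little glacial acetic acid or warming), neutral pH, given sc at 50 μmol/kg. Dopa in limbic forebrain and striatum was measured by HPLC with electrochemical detection and expressed as percent of controls.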

Rattus norvegicus [2] = assay: Evaluated for dopa accumulation (biochemical activity) in rat striatum; Inactive at 50 umol/kg; type: functional, organism-based; method in brief: as §1
Rattus norvegicus [3] = assay: Evaluated for the dose giving a half-maximal decrease of dopa formation in the rat brain, at a dose of 3100 (nmol/kg); type: functional
Method in brief: (§2)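 Male Sprague-Dawley rats (200-300 g) received sc doses in saline, neutral pH. Dopa was measured in each brain area by HPLC with electrochemical detection. A separate dose-response curve was built per substance and brain area from four to six dose levels (n = 3-5). The dose giving half-maximal decrease of Dopa formation was estimated from that curve. Student's t-test was used, p ≤ 0.05.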

Rattus norvegicus [4] = organism: Rattus norvegicus; assay: Evaluated for dopa accumulation (biochemical activity) in rat limbic system; type: functional; method in brief: as §1
Rattus norvegicus [5] = assay: Evaluated for the dose giving a half-maximal decrease of dopa formation in the rat brain, at a dose of 1300 (nmol/kg); type: functional; method in brief: as §2
Rattus norvegicus [6] = organism: Rattus norvegicus; assay: Evaluated for dopa accumulation (biochemical activity) in rat striatum; type: functional; method in brief: as §1
Rattus norvegicus [7] = assay: Evaluated for the dose giving a half-maximal decrease of dopa formation in the rat brain, at a dose of 50000 (nmol/kg); type: functional; method in brief: as §2
Rattus norvegicus [8] = assay: Evaluated for the dose giving a half-maximal decrease of dopa formation in the rat brain, at a dose of 39000 (nmol/kg); type: functional; method in brief: as §2
Rattus norvegicus [9] = assay: Evaluated for the dose giving a half-maximal decrease of dopa formation in the rat brain, at a dose of 213000 (nmol/kg); type: functional; method in brief: as §2
Rattus norvegicus [10] = assay: Evaluated for the dose giving a half-maximal decrease of dopa formation in the rat brain, at a dose of 13000 (nmol/kg); type: functional; method in brief: as §2
Rattus norvegicus [11] = assay: Evaluated for the dose giving a half-maximal decrease of dopa formation in the rat brain, at a dose of 31000 (nmol/kg); type: functional; method in brief: as §2
Rattus norvegicus [12] = assay: Evaluated for the dose giving a half-maximal decrease of dopa formation in the rat brain, at a dose of 310 (nmol/kg); type: functional; method in brief: as §2

Structure (SMILES) | ED50 (Rattus norvegicus [4]) [µmol/kg] | ED50 (Rattus norvegicus [6]) [µmol/kg] | other results
CCCN1CCC[C@H]2c3cccc(O)c3CC[C@H]21 | – | – | ED50 (Rattus norvegicus [1]): inactive; ED50 (Rattus norvegicus [2]): inactive
CCCN1CCC[C@H]2c3cccc(O)c3CC[C@@H]21 | 0.014 | 0.014 | Accumulation counts (Rattus norvegicus [3]): <78 Counts; Accumulation counts (Rattus norvegicus [5]): <62 Counts
CCCN(CCC)[C@@H]1CCc2ccc(O)cc2C1 | 0.0095 | 0.011 | –
Br.CCCCN1CCCC2c3cc(O)ccc3CC[C@H]21 (some centres undefined) | – | – | Accumulation counts (Rattus norvegicus [7]): <75; ED50 (Rattus norvegicus [1]): inactive; ED50 (Rattus norvegicus [2]): inactive
CCCN(CCC)[C@@H]1CCc2c(O)cccc2C1.Cl | 0.41 | 0.65 | Accumulation counts (Rattus norvegicus [8]): <43
CCCN1CCC[C@@H](c2cccc(O)c2)C1.Cl [PRECLAMOL HYDROCHLORIDE] | 0.8 | 1.7 | Accumulation counts (Rattus norvegicus [9]): 12
CCCN(CCC)[C@H]1CCc2ccc(O)cc2C1 | 1.9 | 2.4 | –
CCCN1CCC[C@H](c2cccc(O)c2)C1.Cl | 1 | 1.3 | Accumulation counts (Rattus norvegicus [10]): 78
CCCN1CCC[C@@H]2c3cccc(O)c3CC[C@H]21 | 0.32 | 0.41 | Accumulation counts (Rattus norvegicus [7]): 31; Accumulation counts (Rattus norvegicus [3]): <59 Counts; Accumulation counts (Rattus norvegicus [11]): <138 Counts; ED50 (Rattus norvegicus [1]): inactive; ED50 (Rattus norvegicus [2]): inactive
CCCN(CCC)[C@H]1CCc2c(O)cccc2C1.Cl | 0.0037 | 0.0037 | Accumulation counts (Rattus norvegicus [12]): <155 Counts
CN1CCc2cccc3c2[C@H]1Cc1ccc(O)c(O)c1-3 [APOMORPHINE] | 0.19 | 0.22 | –
